Test results as given in ChEMBL document CHEMBL3259691, “Synthesis and cytotoxic activity of nitric oxide-releasing isosteviol derivatives” (Bioorg Med Chem Lett, 2014).

How the values were obtained:
[1] = test system: HepG2; experiment: Cytotoxicity against human HepG2 cells after 48 hrs by MTT assay; format: functional, cell-based; details: HepG2, 48 h
How it was run: (§1)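 Cells seeded in 96-well plates, exposed to compounds at various concentrations for 48 h at 37°C, 5% CO2. MTT (0.5 mg/mL) then added for 4 h, supernatant removed, formazan dissolved in DMSO, absorbance read at 570 nm. Percent inhibition of proliferation calculated per concentration; IC50 derived from dose-dependent response.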

[2] = Cytotoxicity against mouse B16F10 cells after 48 hrs by MTT assay; format: functional, cell-based; details: B16-F10, 48 h; how it was run: as §1

| Structure (SMILES) | IC50 [1] | IC50 [2] |
| --- | --- | --- |
| C[C@@]12CC[C@@H]3[C@@](CC[C@H]4[C@@]3(C)CCC[C@@]4(C)C(=O)O)(CC1=O)C2 [ISOSTEVIOL] | > 100 µM | > 100 µM |
| C=C[C@]12CC[C@H]3[C@@](C)(CCC[C@@]3(C)C(=O)O)[C@@H]1CC[C@](C)(COC(=O)CCC(=O)OCC#CCOc1no[n+]([O-])c1S(=O)(=O)c1ccccc1)C2 | 7.54 µM | 3.84 µM |
| C[C@@]12CC[C@@H]3[C@@](CC[C@H]4[C@@]3(C)CCC[C@@]4(C)C(=O)NCC(=O)OCC#CCOc3no[n+]([O-])c3S(=O)(=O)c3ccccc3)(CC1=O)C2 | 4.24 µM | 0.25 µM |
| CC[C@@]1(O)C(=O)OCc2c1cc1n(c2=O)Cc2cc3ccccc3nc2-1 [CAMPTOTHECIN] |  | 2.78 µM |
| C=C[C@]12CC[C@H]3[C@@](C)(CCC[C@@]3(C)C(=O)O)[C@@H]1CC[C@](C)(COC(=O)CCC(=O)OCCOc1no[n+]([O-])c1S(=O)(=O)c1ccccc1)C2 | 6.44 µM | 1.98 µM |
| C[C@]12CC[C@@H]3[C@](CC[C@H]4[C@@]3(C)CCC[C@@]4(C)C(=O)NCC(=O)OCCCCOc3no[n+]([O-])c3S(=O)(=O)c3ccccc3)(C1)C(C=O)O2 (some centres not stated) |  | 5.21 µM |
| COC(=O)[C@]1(C)CCC[C@@]2(C)[C@@H]3CC[C@@]4(C)C[C@]3(CC[C@@H]21)C/C4=N\OC(=O)CCC(=O)OCCOCCOc1no[n+]([O-])c1S(=O)(=O)c1ccccc1 | 2.75 µM | 2.12 µM |
| COC(=O)[C@]1(C)CCC[C@@]2(C)[C@@H]3CC[C@@]4(C)C[C@]3(CC[C@@H]21)C/C4=N\OC(=O)CCC(=O)OCCCOc1no[n+]([O-])c1S(=O)(=O)c1ccccc1 | 33.4 µM |  |
| C[C@@]12CC[C@@H]3[C@@](CC[C@H]4[C@@]3(C)CCC[C@@]4(C)C(=O)NCC(=O)OCCOc3no[n+]([O-])c3S(=O)(=O)c3ccccc3)(CC(=O)O1)C2 |  | 3.52 µM |
| C=C1C(=O)[C@@]2(C)CC[C@@H]3[C@]1(CC[C@H]1[C@@]3(C)CCC[C@@]1(C)C(=O)NCC(=O)OCCCOc1no[n+]([O-])c1S(=O)(=O)c1ccccc1)C2 | 38.6 µM | 0.016 µM |
| COC(=O)[C@]12CCC(C)(C)C[C@H]1[C@H]1C(=O)C=C3[C@@]4(C)C=C(C#N)C(=O)C(C)(C)[C@@H]4CC[C@@]3(C)[C@]1(C)CC2 [BARDOXOLONE METHYL] | 4.99 µM | 5.85 µM |
| COC(=O)[C@]1(C)CCC[C@@]2(C)[C@@H]3CC[C@@]4(C)C[C@]3(CC[C@@H]21)C/C4=N\OC(=O)CCC(=O)OCCOc1no[n+]([O-])c1S(=O)(=O)c1ccccc1 | 30.2 µM |  |
| C=C1C(=O)[C@@]2(C)CC[C@@H]3[C@]1(CC[C@H]1[C@@]3(C)CCC[C@@]1(C)C(=O)NCC(=O)OCCOc1no[n+]([O-])c1S(=O)(=O)c1ccccc1)C2 | 7.13 µM | 1.01 µM |
| C[C@@]12CC[C@@H]3[C@@](CC[C@H]4[C@@]3(C)CCC[C@@]4(C)C(=O)NCC(=O)OCCOc3no[n+]([O-])c3S(=O)(=O)c3ccccc3)(CC1=O)C2 | > 50 µM | 2.76 µM |
| C=C[C@]12CC[C@H]3[C@@](C)(CCC[C@@]3(C)C(=O)O)[C@@H]1CC[C@](C)(COC(=O)CCC(=O)OCCCOc1no[n+]([O-])c1S(=O)(=O)c1ccccc1)C2 |  | > 50 µM |
| COC(=O)[C@]1(C)CCC[C@@]2(C)[C@@H]3CC[C@@]4(C)C[C@]3(CC[C@@H]21)C/C4=N\OC(=O)CCC(=O)OCCCCOc1no[n+]([O-])c1S(=O)(=O)c1ccccc1 | 5.16 µM |  |
| C[C@@]12CC[C@@H]3[C@@](CC[C@H]4[C@@]3(C)CCC[C@@]4(C)C(=O)NCC(=O)OCCCOc3no[n+]([O-])c3S(=O)(=O)c3ccccc3)(CC1=O)C2 |  | 8.06 µM |
| C[C@@]12CC[C@@H]3[C@@](CC[C@H]4[C@@]3(C)CCC[C@@]4(C)C(=O)NCC(=O)OCCCOc3no[n+]([O-])c3S(=O)(=O)c3ccccc3)(CC(=O)O1)C2 |  | 2.05 µM |
